Measured values published in ChEMBL document CHEMBL1667800, “Synthesis, DNA/RNA affinity and antitumour activity of new aromatic diamidines linked by 3,4-ethylenedioxythiophene” (Eur J Med Chem, 2011).
Calls of active or inactive are those of the source. No cut-off for these calls is given here.

How the values were obtained:
HeLa [1] = experiment: Cytotoxicity against human HeLa cells after 72 hrs by MTT assay; type: functional
How it was run: (§1)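 Cells were seeded at 2 × 10^4 cells/mL and attached overnight at 37 °C, 5% CO2. They were then exposed for 72 h to compounds from aqueous stocks (working solutions 10^-3–10^-6 mol dm^-3). MTT was added for 4 h at 37 °C, formazan dissolved in DMSO, and absorbance read at 570 nm. GI50 is the mean ± SD of three independent experiments run in triplicate.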

HEp-2 = experiment: Cytotoxicity against human Hep2 cells after 72 hrs by MTT assay; type: functional; details: HEp-2, 72 h; how it was run: as §1
HeLa [2] = experiment: Induction of cell cycle arrest in human HeLa assessed as accumulation at S-phase at 5x10'-6 M after 24 hrs by FACS analysis (RVb = 27.7+/-4.2%); type: functional
HeLa [3] = experiment: Induction of cell cycle arrest in human HeLa assessed as accumulation at S-phase at 1x10'-6 M after 72 hrs by FACS analysis (RVb = 28.8+/-3.2%); type: functional
HeLa [4] = experiment: Induction of cell cycle arrest in human HeLa assessed as accumulation at G0/G1-phase at 5x10'-6 M after 72 hrs by FACS analysis (RVb = 63.4+/-3.2%); type: functional
HeLa [5] = experiment: Induction of cell cycle arrest in human HeLa assessed as accumulation at G2/M-phase at 1x10'-6 M after 72 hrs by FACS analysis (RVb = 7.8+/-3.1%); type: functional
Calf thymus DNA [6] = experiment: Binding affinity to calf thymus DNA assessed as DNA CD band at compound over DNA molar ratio of > 0.2 by circular dichroism titration; type: nucleic-acid assay; details: Bos taurus
How it was run: (§2)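 CD titration of polynucleotide (2.0 × 10^-5 mol dm^-3, as phosphate) with added compound over a range of r = [compound]/[polynucleotide]. Na-cacodylate buffer, pH 7.0, I = 0.05 mol dm^-3, 1 cm quartz cuvette. ct-DNA was sonicated and filtered before use. Changes in the polynucleotide CD band and induced CD bands were followed.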

Calf thymus DNA [7] = experiment: Binding affinity to calf thymus DNA assessed as melting temperature at compound over DNA molar ratio of 0.1 at pH 7 by thermal denaturation assay; type: nucleic-acid assay; details: Bos taurus
How it was run: (§3)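 Thermal melting of ds-polynucleotide (ct-DNA or poly A-poly U) alone and with compound at the given r, Na-cacodylate pH 7.0, I = 0.05 mol dm^-3. Absorbance at 260 nm was followed versus temperature, with compound absorbance subtracted and the curve normalized. Tm was taken from the first-derivative maximum or by tangent. ΔTm = Tm(complex) − Tm(free nucleic acid).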

Nucleic Acid = experiment: Binding affinity to polu A-poly U assessed as melting temperature at compound over DNA molar ratio of 0.3 at pH 7 by thermal denaturation assay; type: nucleic-acid assay; how it was run: as §3
HeLa [8] = experiment: Induction of cell cycle arrest in human HeLa assessed as accumulation at G0/G1-phase at 1x10'-6 M after 72 hrs by FACS analysis (RVb = 63.4+/-3.2%); type: functional
HeLa [9] = experiment: Induction of cell cycle arrest in human HeLa assessed as accumulation at G2/M-phase at 5x10'-6 M after 72 hrs by FACS analysis (RVb = 7.8+/-3.1%); type: functional
Calf thymus DNA [10] = experiment: Binding affinity to calf thymus DNA assessed as batochromic effect at compound over DNA molar ratio of 0.2 by UV-Vis spectra; type: nucleic-acid assay; details: Bos taurus
How it was run: (§4)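 UV-Vis titration of compound (c = 1.97 × 10^-5 mol dm^-3 in the shown example) with ct-DNA. Na-cacodylate buffer, pH 7.0, I = 0.05 mol dm^-3, 1 cm quartz cuvette. Absorbance at the maximum was tracked against c(ct-DNA). Ks and n were obtained by non-linear least-squares Scatchard fitting.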

Calf thymus DNA [11] = experiment: Binding affinity to calf thymus DNA assessed as melting temperature at compound over DNA molar ratio of 0.2 at pH 7 by thermal denaturation assay; type: nucleic-acid assay; details: Bos taurus; how it was run: as §3
HeLa [12] = experiment: Induction of cell cycle arrest in human HeLa assessed as accumulation at S-phase at 5x10'-6 M after 48 hrs by FACS analysis (RVb = 30.4+/-3.7%); type: functional
Calf thymus DNA [13] = experiment: Binding affinity to calf thymus DNA assessed as batochromic effect at compound over DNA molar ratio of 0.2 by fluorimetric titration; type: nucleic-acid assay; details: Bos taurus
How it was run: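 Fluorimetric titration of compound (about 1.0 × 10^-6 mol dm^-3) with ct-DNA. Excitation above 360 nm to avoid inner-filter effects. Na-cacodylate buffer, pH 7.0, I = 0.05 mol dm^-3. Emission at the maximum was plotted against c(ct-DNA). Ks and n were obtained by non-linear Scatchard fitting.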

HeLa [14] = experiment: Induction of cell cycle arrest in human HeLa assessed as accumulation at G2/M-phase at 5x10'-6 M after 48 hrs by FACS analysis (RVb = 8.4+/-3.9%); type: functional
AGS = experiment: Cytotoxicity against human AGS cells after 72 hrs by MTT assay; type: functional; how it was run: as §1
HeLa [15] = experiment: Induction of cell cycle arrest in human HeLa assessed as accumulation at S-phase at 1x10'-6 M after 24 hrs by FACS analysis (RVb = 27.7+/-4.2%); type: functional
HeLa [16] = experiment: Induction of cell cycle arrest in human HeLa assessed as accumulation at G2/M-phase at 5x10'-6 M after 24 hrs by FACS analysis (RVb = 10.1+/-3.4%); type: functional
HeLa [17] = experiment: Induction of cell cycle arrest in human HeLa assessed as accumulation at G2/M-phase at 1x10'-6 M after 48 hrs by FACS analysis (RVb = 8.4+/-3.9%); type: functional
HeLa [18] = experiment: Induction of cell cycle arrest in human HeLa assessed as accumulation at G0/G1-phase at 5x10'-6 M after 24 hrs by FACS analysis (RVb = 62.2+/-4.4%); type: functional
[19] = Cytotoxicity against MDCK cells after 72 hrs by MTT assay; type: cell-based, Canis lupus familiaris; details: dog; how it was run: as §1
Calf thymus DNA [20] = experiment: Binding affinity to calf thymus DNA assessed as melting temperature at compound over DNA molar ratio of 0.3 at pH 7 by thermal denaturation assay; type: nucleic-acid assay; details: Bos taurus; how it was run: as §3
Calf thymus DNA [21] = experiment: Binding affinity to calf thymus DNA assessed as hyperchromic effect at compound over DNA molar ratio of 0.5 by UV-Vis spectra; type: nucleic-acid assay; details: Bos taurus; in the assay text read “hypochromic effect” for “hyperchromic effect”; how it was run: as §4
Calf thymus DNA [22] = experiment: Binding affinity to calf thymus DNA minor groove assessed as DNA CD band at compound over DNA molar ratio of < 0.2 by circular dichroism titration; type: nucleic-acid assay; details: Bos taurus; how it was run: as §2
MIA PaCa-2 = experiment: Cytotoxicity against human MIAPaCa2 cells after 72 hrs by MTT assay; type: functional; details: MIA PaCa-2, 72 h; how it was run: as §1
HeLa [23] = experiment: Induction of cell cycle arrest in human HeLa assessed as accumulation at S-phase at 1x10'-6 M after 48 hrs by FACS analysis (RVb = 30.4+/-3.7%); type: functional
HeLa [24] = experiment: Induction of cell cycle arrest in human HeLa assessed as accumulation at G2/M-phase at 1x10'-6 M after 24 hrs by FACS analysis (RVb = 10.1+/-3.4%); type: functional
MCF7 = experiment: Cytotoxicity against human MCF7 cells after 72 hrs by MTT assay; type: functional; details: MCF7, 72 h; how it was run: as §1
HeLa [25] = experiment: Induction of cell cycle arrest in human HeLa assessed as accumulation at G0/G1-phase at 1x10'-6 M after 48 hrs by FACS analysis (RVb = 61.2+/-2.3%); type: functional
Caco-2 = experiment: Cytotoxicity against human Caco2 cells after 72 hrs by MTT assay; type: functional; details: Caco-2, 72 h; how it was run: as §1
HeLa [26] = experiment: Induction of cell cycle arrest in human HeLa assessed as accumulation at G0/G1-phase at 5x10'-6 M after 48 hrs by FACS analysis (RVb = 61.2+/-2.3%); type: functional
NCI-H358 = experiment: Cytotoxicity against human NCI-H358 cells after 72 hrs by MTT assay; type: functional; details: NCI-H358, 72 h; how it was run: as §1
HeLa [27] = experiment: Induction of cell cycle arrest in human HeLa assessed as accumulation at G0/G1-phase at 1x10'-6 M after 24 hrs by FACS analysis (RVb = 62.2+/-4.4%); type: functional
HeLa [28] = experiment: Induction of cell cycle arrest in human HeLa assessed as accumulation at S-phase at 5x10'-6 M after 72 hrs by FACS analysis (RVb = 28.8+/-3.2%); type: functional
HeLa [29] = experiment: Induction of cell cycle arrest in human HeLa assessed as accumulation at G0/G1-phase at 5x10'-5 M after 72 hrs by FACS analysis (RVb = 62.2+/-4.4%); type: functional
HeLa [30] = experiment: Induction of cell cycle arrest in human HeLa assessed as accumulation at S-phase at 5x10'-5 M after 24 hrs by FACS analysis (RVb = 62.2+/-4.4%); type: functional
HeLa [31] = experiment: Induction of cell cycle arrest in human HeLa assessed as accumulation at G2/M-phase at 5x10'-5 M after 24 hrs by FACS analysis (RVb = […]); type: functional
HeLa [32] = experiment: Induction of cell cycle arrest in human HeLa assessed as accumulation at S-phase at 5x10'-5 M after 48 hrs by FACS analysis (RVb = 62.2+/-4.4%); type: functional
HeLa [33] = experiment: Induction of cell cycle arrest in human HeLa assessed as accumulation at S-phase at 5x10'-5 M after 72 hrs by FACS analysis (RVb = 62.2+/-4.4%); type: functional
HeLa [34] = experiment: Induction of cell cycle arrest in human HeLa assessed as accumulation at G2/M-phase at 5x10'-5 M after 48 hrs by FACS analysis (RVb = […]); type: functional
HeLa [35] = experiment: Induction of cell cycle arrest in human HeLa assessed as accumulation at G0/G1-phase at 5x10'-5 M after 24 hrs by FACS analysis (RVb = 62.2+/-4.4%); type: functional
HeLa [36] = experiment: Induction of cell cycle arrest in human HeLa assessed as accumulation at G2/M-phase at 5x10'-5 M after 72 hrs by FACS analysis (RVb = […]); type: functional
HeLa [37] = experiment: Induction of cell cycle arrest in human HeLa assessed as accumulation at G0/G1-phase at 5x10'-5 M after 48 hrs by FACS analysis (RVb = 62.2+/-4.4%); type: functional

`Cl.Cl.c1cc(-c2sc(-c3ccc(C4=NCCN4)cc3)c3c2OCCO3)ccc1C1=NCCN1` gave a GI50 (HeLa [1]) of 1.5 µM, a GI50 (HEp-2) of 3 µM and an Activity (HeLa [2]) of 29.1%. It also gave an Activity (HeLa [3]) of 25.9%, an Activity (HeLa [4]) of 46.4% and an Activity (HeLa [5]) of 11.9%. The Activity (Calf thymus DNA [6]) was “Active”, the ΔTm (Calf thymus DNA [7]) was 10.8 °C and the ΔTm (Nucleic Acid) was 17 °C. For the same compound, the Activity (HeLa [8]) was 62.2%, the Activity (HeLa [9]) was 21.1% and the Activity (Calf thymus DNA [10]) was “Active”. The ΔTm (Calf thymus DNA [11]) was 14.3 °C, the Activity (HeLa [12]) was 37.3% and the Activity (Calf thymus DNA [13]) was “Active”. It also gave an Activity (HeLa [14]) of 18.5%, a GI50 (AGS) of 4.3 µM and an Activity (HeLa [15]) of 30.2%. For the same compound, the Activity (HeLa [16]) was 17.6%, the Activity (HeLa [17]) was 7.3% and the Activity (HeLa [18]) was 53.3%. For the same compound, the GI50 at 72 h [19] was 17 µM, the ΔTm (Calf thymus DNA [20]) was > 16 °C and the Activity (Calf thymus DNA [21]) was “Active”. The Activity (Calf thymus DNA [22]) was “Active”, the GI50 (MIA PaCa-2) was 9 µM and the Activity (HeLa [23]) was 33.1%. The Activity (HeLa [24]) was 14.4%, the GI50 (MCF7) was 2.7 µM and the Activity (HeLa [25]) was 59.6%. It also gave a GI50 (Caco-2) of 3.1 µM, an Activity (HeLa [26]) of 44.2% and a GI50 (NCI-H358) of 4.1 µM. It also gave an Activity (HeLa [27]) of 55.4% and an Activity (HeLa [28]) of 32.5%.
Work on `CN1CCN(c2ccc3[nH]c(-c4ccc5[nH]c(-c6ccc(O)cc6)nc5c4)nc3c2)CC1` [HOECHST 33258] yielded a GI50 (HeLa [1]) of 116 µM, a GI50 (HEp-2) of 132 µM and an Activity (HeLa [29]) of 45.7%. For the same compound, the Activity (HeLa [30]) was 41.6%, the Activity (HeLa [31]) was 7.1% and the GI50 (AGS) was 112 µM. The Activity (HeLa [32]) was 42.6%, the GI50 at 72 h [19] was 158 µM and the GI50 (MIA PaCa-2) was 192 µM. It also gave a GI50 (MCF7) of 5.7 µM, an Activity (HeLa [33]) of 43.1% and a GI50 (Caco-2) of 84 µM. It also gave an Activity (HeLa [34]) of 8.4%, an Activity (HeLa [35]) of 51.3% and a GI50 (NCI-H358) of 91.7 µM. It also gave an Activity (HeLa [36]) of 11.2% and an Activity (HeLa [37]) of 49%.
